Data from ChEMBL document CHEMBL2040828 (J Med Chem, 2012).
One block for each compound: values may come before it.

Assays:
Hepatitis C virus = test: Antiviral activity against HCV by cell based replicon assay; type: functional, organism-based, Hepacivirus hominis
[1] = Irreversible inhibition of hepatitis C virus NS5B polymerase; design: species or system Hepacivirus hominis
Salmonella typhimurium [2] = test: Mutagenic activity in Salmonella typhimurium by mini-AMES test in absence of S9 fraction; type: toxicity, organism-based; conditions: salmonella enterica subsp. enterica serovar typhimurium
Salmonella typhimurium [3] = test: Mutagenic activity in Salmonella typhimurium by mini-AMES test in presence of S9 fraction; type: toxicity, organism-based; conditions: salmonella enterica subsp. enterica serovar typhimurium
Lupus La protein = biological target: T1, Lupus La protein (Homo sapiens, UniProt P05455); test: Binding affinity to human La antigen by NMR based ALARM assay; type: ADME
T1 sequence (P05455 whole entry): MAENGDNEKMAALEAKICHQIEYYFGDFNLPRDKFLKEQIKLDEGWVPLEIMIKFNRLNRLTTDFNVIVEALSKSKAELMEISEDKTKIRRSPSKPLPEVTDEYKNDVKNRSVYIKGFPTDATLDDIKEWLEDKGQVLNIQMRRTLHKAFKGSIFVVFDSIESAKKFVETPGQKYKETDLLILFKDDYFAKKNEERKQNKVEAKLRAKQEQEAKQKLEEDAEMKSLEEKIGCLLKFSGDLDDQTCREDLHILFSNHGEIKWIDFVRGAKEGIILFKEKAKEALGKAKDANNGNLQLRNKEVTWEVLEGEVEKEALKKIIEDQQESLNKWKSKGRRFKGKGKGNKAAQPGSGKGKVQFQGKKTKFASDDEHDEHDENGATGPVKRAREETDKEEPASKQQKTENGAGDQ
How it was run: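 NMR-based ALARM assay. The compound was incubated with human La antigen, and NMR was used to monitor reaction with the antigen's reactive thiols.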

[4] = Mutagenic activity in micronuclei assessed as induction of chromosomal damage
[5] = AUC in rat at 10 mg/kg, po; type: ADME, organism-based; design: dose 10 mg/kg, route oral; conditions: plasma
How it was run: (§1)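 Single-dose pharmacokinetics: rats were dosed at 10 mg/kg, and monkeys and dogs at 3 mg/kg. Oral AUC, clearance, half-life and bioavailability were determined. All doses were given in 0.4% MC vehicle.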

Cytochrome P450 3A4 = Cytochrome P450 3A4 (Homo sapiens, UniProt P08684); test: Inhibition of CYP3A4 up to 30 uM; type: ADME
[6] = Clearance in dog at 3 mg/kg; type: ADME, organism-based, Canis lupus familiaris; design: dose 3 mg/kg; conditions: in vivo; how it was run: as §1
[7] = Half life in rat at 10 mg/kg, iv; type: ADME, organism-based; design: dose 10 mg/kg, route intravenous; conditions: in vivo; how it was run: as §1
[8] = Half life in dog at 3 mg/kg, iv; type: ADME, organism-based, Canis lupus familiaris; design: dose 3 mg/kg, route intravenous; conditions: in vivo; how it was run: as §1
[9] = Clearance in rat at 10 mg/kg; type: ADME, organism-based; design: dose 10 mg/kg; conditions: in vivo; how it was run: as §1
[10] = Induction of cytochrome P450 activity at 10 uM; type: ADME
[11] = Oral bioavailability in dog at 3 mg/kg; type: ADME, organism-based, Canis lupus familiaris; conditions: in vivo; how it was run: as §1
[12] = Oral bioavailability in monkey at 3 mg/kg; type: ADME, organism-based, Macaca mulatta; conditions: rhesus monkey, in vivo; how it was run: as §1
Cytochrome P450 2C9 = Cytochrome P450 2C9 (Homo sapiens, UniProt P11712); test: Inhibition of CYP2C9 up to 30 uM; type: ADME
Plasma [13] = test: Metabolic stability in monkey plasma up to 3 hrs; type: ADME, cell-free, Macaca mulatta; conditions: rhesus monkey
[14] = Half life in monkey at 3 mg/kg, iv; type: ADME, organism-based, Macaca mulatta; design: dose 3 mg/kg, route intravenous; conditions: rhesus monkey, in vivo; how it was run: as §1
[15] = AUC in dog at 3 mg/kg, po; type: ADME, organism-based, Canis lupus familiaris; design: dose 3 mg/kg, route oral; conditions: plasma; how it was run: as §1
[16] = Oral bioavailability in rat at 10 mg/kg; type: ADME, organism-based; conditions: in vivo; how it was run: as §1
[17] = Drug level in rat liver at 10 mg/kg, iv after 6 hrs; type: ADME, organism-based; design: dose 10 mg/kg, route intravenous; conditions: read-out: Drug uptake
Plasma [18] = test: Metabolic stability in dog plasma up to 3 hrs; type: ADME, cell-free, Canis lupus familiaris
Cytochrome P450 2D6 = Cytochrome P450 2D6 (Homo sapiens, UniProt P10635); test: Inhibition of CYP2D6 up to 30 uM; type: ADME
Plasma [19] = test: Metabolic stability in rat plasma up to 3 hrs; type: ADME, cell-free
[20] = Clearance in monkey at 3 mg/kg; type: ADME, organism-based, Macaca mulatta; design: dose 3 mg/kg; conditions: rhesus monkey, in vivo; how it was run: as §1
Plasma [21] = test: Metabolic stability in human plasma up to 3 hrs; type: ADME, cell-free
[22] = AUC in monkey at 3 mg/kg, po; type: ADME, organism-based, Macaca mulatta; design: dose 3 mg/kg, route oral; conditions: rhesus monkey, plasma; how it was run: as §1

Sequence of Cytochrome P450 2C9 (P11712 whole entry): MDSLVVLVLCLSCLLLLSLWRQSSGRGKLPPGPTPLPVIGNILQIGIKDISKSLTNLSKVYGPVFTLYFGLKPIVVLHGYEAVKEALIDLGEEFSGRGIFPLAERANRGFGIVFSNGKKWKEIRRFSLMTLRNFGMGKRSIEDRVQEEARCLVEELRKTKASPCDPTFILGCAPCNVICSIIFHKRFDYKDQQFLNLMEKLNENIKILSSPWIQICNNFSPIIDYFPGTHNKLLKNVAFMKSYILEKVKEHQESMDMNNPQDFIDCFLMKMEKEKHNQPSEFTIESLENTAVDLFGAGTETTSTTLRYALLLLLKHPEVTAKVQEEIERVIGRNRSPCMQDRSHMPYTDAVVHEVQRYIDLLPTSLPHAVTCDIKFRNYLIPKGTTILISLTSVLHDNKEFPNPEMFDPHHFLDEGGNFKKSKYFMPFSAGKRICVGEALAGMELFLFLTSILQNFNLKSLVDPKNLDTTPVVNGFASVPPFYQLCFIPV
Sequence of Cytochrome P450 2D6 (P10635 whole entry): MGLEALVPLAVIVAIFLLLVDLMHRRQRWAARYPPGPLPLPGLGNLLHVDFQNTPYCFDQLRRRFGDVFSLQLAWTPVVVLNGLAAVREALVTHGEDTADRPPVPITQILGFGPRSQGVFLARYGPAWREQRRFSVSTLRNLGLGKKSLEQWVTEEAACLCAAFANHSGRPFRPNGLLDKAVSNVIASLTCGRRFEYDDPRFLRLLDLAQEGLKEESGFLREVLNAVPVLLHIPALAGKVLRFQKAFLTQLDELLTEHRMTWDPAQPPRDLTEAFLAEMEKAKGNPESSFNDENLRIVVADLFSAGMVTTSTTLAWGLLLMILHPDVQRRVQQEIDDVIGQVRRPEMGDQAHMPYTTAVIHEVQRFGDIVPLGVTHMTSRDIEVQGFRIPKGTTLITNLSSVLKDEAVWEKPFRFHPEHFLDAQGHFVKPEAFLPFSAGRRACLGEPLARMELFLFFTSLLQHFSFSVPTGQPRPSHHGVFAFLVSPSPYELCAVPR
Sequence of Cytochrome P450 3A4 (P08684 whole entry): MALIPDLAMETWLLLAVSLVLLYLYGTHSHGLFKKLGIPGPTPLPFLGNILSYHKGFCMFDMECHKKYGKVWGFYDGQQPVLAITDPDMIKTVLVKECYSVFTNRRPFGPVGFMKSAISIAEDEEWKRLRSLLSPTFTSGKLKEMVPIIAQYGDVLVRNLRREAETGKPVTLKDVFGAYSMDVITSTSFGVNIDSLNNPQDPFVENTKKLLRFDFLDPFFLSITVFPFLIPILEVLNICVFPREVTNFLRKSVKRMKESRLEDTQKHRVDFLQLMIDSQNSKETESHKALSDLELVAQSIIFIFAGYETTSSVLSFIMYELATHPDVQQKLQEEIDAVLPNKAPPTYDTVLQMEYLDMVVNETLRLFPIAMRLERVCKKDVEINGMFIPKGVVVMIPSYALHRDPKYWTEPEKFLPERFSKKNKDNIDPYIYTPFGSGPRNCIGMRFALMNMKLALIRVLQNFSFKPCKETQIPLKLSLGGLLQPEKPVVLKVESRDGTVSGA

- EC50 (Hepatitis C virus): 140 nM
- IC50 [1]: 4 nM
Structure (SMILES): Cc1ccc2c(c1)c(-c1ccc[nH]c1=O)c(C(=O)NS(=O)(=O)C1CC1)n2Cc1cc(C(N)=O)ccc1F

- EC50 (Hepatitis C virus): 270 nM
- IC50 [1]: 14 nM
Structure (SMILES): Cc1ccc2c(c1)c(-c1ccc[nH]c1=O)c(C(=O)NS(=O)(=O)C1CC1)n2Cc1c(F)c(F)cc(S(C)(=O)=O)c1F

- EC50 (Hepatitis C virus): 2 nM
- IC50 [1]: 7 nM
Structure (SMILES): Cc1ccc2c(c1)c(-c1ccc[nH]c1=O)c(C(=O)N[S+]([O-])C(C)C)n2Cc1cc([N+](=O)[O-])ccc1F (centres undefined)

- EC50 (Hepatitis C virus): 60 nM
- IC50 [1]: 2 nM
Structure (SMILES): CCc1ccc2c(c1)c(-c1ccc[nH]c1=O)c(C(=O)NS(=O)(=O)C1CC1)n2Cc1cc(S(C)(=O)=O)c(Cl)cc1F

- IC50 [1]: 53 nM
Structure (SMILES): Nc1cc(Cn2c(C(=O)O)c(-c3ccc[nH]c3=O)c3cc(Cl)ccc32)ccn1

- EC50 (Hepatitis C virus): 5 nM
- IC50 [1]: 3 nM
Structure (SMILES): Cc1ccc2c(c1)c(-c1ccc[nH]c1=O)c(C(=O)NS(=O)(=O)C1CC1)n2Cc1cc(S(C)(=O)=O)cc(C#N)c1F

- EC50 (Hepatitis C virus): 10 nM
- IC50 [1]: 6 nM
Structure (SMILES): CC(C)(C)c1ccc2c(c1)c(-c1ccc[nH]c1=O)c(C(=O)NS(=O)(=O)C1CC1)n2Cc1cc([N+](=O)[O-])ccc1F

- EC50 (Hepatitis C virus): 500 nM
- IC50 [1]: 6 nM
Structure (SMILES): Cc1ccc2c(c1)c(-c1ccc[nH]c1=O)c(C(=O)NS(=O)(=O)C1CC1)n2Cc1ccnc(N)c1

- EC50 (Hepatitis C virus): 6 nM
- IC50 [1]: 5 nM
Structure (SMILES): O=C(NS(=O)(=O)C1CC1)c1c(-c2ccc[nH]c2=O)c2cc(F)ccc2n1Cc1cc([N+](=O)[O-])ccc1F

- EC50 (Hepatitis C virus): 6 nM
- IC50 [1]: 4 nM
Structure (SMILES): O=C(NS(=O)(=O)C1CC1)c1c(-c2ccc[nH]c2=O)c2ccccc2n1Cc1cc([N+](=O)[O-])ccc1F

- Activity (Lupus La protein): Not Active
- EC50 (Hepatitis C virus): 1 nM
- AUC [5]: 0.17 µM·h
- IC50 [1]: 4 nM
Structure (SMILES): CCc1ccc2c(c1)c(-c1ccc[nH]c1=O)c(C(=O)NS(=O)(=O)C1CC1)n2Cc1cc([N+](=O)[O-])ccc1F
- Activity (Salmonella typhimurium [2]): Non-toxic
- Activity (Salmonella typhimurium [3]): Non-toxic
- Activity [4]: Non-toxic

- EC50 (Hepatitis C virus): 8 nM
- IC50 [1]: 6 nM
Structure (SMILES): Cc1ccc2c(c1)c(-c1ccc(C)[nH]c1=O)c(C(=O)NS(C)(=O)=O)n2Cc1cc([N+](=O)[O-])ccc1F

- EC50 (Hepatitis C virus): 4 nM
- AUC [5]: 0.35 µM·h
- IC50 [1]: 7 nM
Structure (SMILES): Cc1cc2c(-c3ccc[nH]c3=O)c(C(=O)NS(=O)(=O)C3CC3)n(Cc3cc([N+](=O)[O-])ccc3F)c2cc1F

- EC50 (Hepatitis C virus): 2 nM
- IC50 [1]: 4 nM
Structure (SMILES): O=C(NS(=O)(=O)C1CC1)c1c(-c2ccc[nH]c2=O)c2cc(C(F)(F)F)ccc2n1Cc1cc([N+](=O)[O-])ccc1F

- EC50 (Hepatitis C virus): 1400 nM
- IC50 [1]: 6 nM
Structure (SMILES): CCc1ccc2c(c1)c(-c1ccc[nH]c1=O)c(C(=O)NS(=O)(=O)C1CC1)n2Cc1cc(S(N)(=O)=O)c(Cl)cc1Cl

- EC50 (Hepatitis C virus): 0.5 nM
- IC50 [1]: 5 nM
Structure (SMILES): Cc1ccc2c(c1)c(-c1ccc[nH]c1=O)c(C(=O)NS(=O)(=O)N(C)C)n2Cc1cc([N+](=O)[O-])ccc1F

- inhibition (INH) (Cytochrome P450 3A4): Not Active
- clearance [6]: 10 mL/min/kg
- half-life [7]: 8.2 h
- half-life [8]: 1.2 h
- clearance [9]: 8 mL/min/kg
- Activity [10]: Not Active
- bioavailability [11]: 95%
- Activity (Lupus La protein): Not Active
- bioavailability [12]: 30%
- EC50 (Hepatitis C virus): 1 nM
- inhibition (INH) (Cytochrome P450 2C9): Not Active
- Stability (Plasma [13]): Stable
- half-life [14]: 1.3 h
- AUC [15]: 11 µM·h
- bioavailability [16]: 37%
- concentration at 6 h [17]: 460 nM
- AUC [5]: 18 µM·h
- Stability (Plasma [18]): Stable
- inhibition (INH) (Cytochrome P450 2D6): Not Active
- Stability (Plasma [19]): Stable
- IC50 [1]: 5 nM
- clearance [20]: 10 mL/min/kg
- Stability (Plasma [21]): Stable
- AUC [22]: 3.4 µM·h
Structure (SMILES): CCc1ccc2c(c1)c(-c1ccc[nH]c1=O)c(C(=O)O)n2Cc1cc([N+](=O)[O-])ccc1F
- Activity (Salmonella typhimurium [2]): Non-toxic
- Activity (Salmonella typhimurium [3]): Non-toxic
- Activity [4]: Non-toxic
